# Only some compounds are listed: those with a hit (about 4.9% of all), similar ones and a draw of the others.
# NPY1 pot ag – potentiates or activates human NPY-Y1 receptor; NPY-Y1 expressing cells, potentiator/agonist activation; activation, % at 3.6 µM; 220,000 tested, 0.37% active; AID 1304; in the data active means activation above about 33%, passing the limit was not always enough;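 further: cells stimulated with NPY at EC10 then isoproterenol at EC100; 0% = low agonist plus stimulus and 100% = saturating agonist plus stimulus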
# Target sequence (P25929 whole entry, looked up): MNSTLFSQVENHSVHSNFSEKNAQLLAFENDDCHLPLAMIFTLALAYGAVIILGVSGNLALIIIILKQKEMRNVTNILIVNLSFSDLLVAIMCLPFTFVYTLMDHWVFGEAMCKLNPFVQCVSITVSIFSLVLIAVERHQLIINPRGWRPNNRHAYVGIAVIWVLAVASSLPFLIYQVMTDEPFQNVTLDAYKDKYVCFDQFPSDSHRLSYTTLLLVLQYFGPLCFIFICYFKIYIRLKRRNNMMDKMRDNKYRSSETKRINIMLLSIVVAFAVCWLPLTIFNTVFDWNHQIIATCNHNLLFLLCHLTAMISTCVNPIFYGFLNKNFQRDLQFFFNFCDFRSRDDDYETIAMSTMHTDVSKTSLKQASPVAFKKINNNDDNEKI
# WT yeast gro inh – growth inhibition of WT yeast, mitochondrial fusion screen; mitochondrial fusion phenotypic screen, WT strain; inhibition, % at 10 µM; 190,000 tested, 2.1% active; AID 1362; in the data active means inhibition above about 58%; tested in S. cerevisiae
# RAM network inh – blocks the yeast RAM network; S. cerevisiae dse1pr::URA3 reporter, 5-FOA growth OD615, 2 d; analog-sensitive cbk1-as2 kinase mutant strain; inhibition, % at 50 µM; 190,000 tested, 1.8% active;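 active means inhibition above a set limit, 3 SD over mean compound inhibition, cut at about 8.4% in these data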;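 further: 0% = DMSO-only wells with no growth and 100% = 10 µM 1-NA-PP1 full growth; inhibition rescues growth on 5-FOA so higher OD means more RAM inhibition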
# NPY2 pot ag – human NPY-Y2 potentiation or agonism, primary screen. cells expressing NPY-Y2, potentiator/agonist read-out. activation, % at 3.6 µM. 220,000 tested, 0.45% active. AID 1359; in the data active means activation above about 27%;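 further: cells stimulated with NPY near EC25 plus isoproterenol at EC100; 0% = vehicle plus submaximal agonist and 100% = vehicle plus saturating agonist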
# NPY-Y1 antag – antagonists of human neuropeptide Y receptor Y1. P25929. HEK293-CNG Y1 cells, membrane potential fluorescence; NPY at EC95, then isoproterenol. inhibition, % at 3.6 µM. 200,000 tested, 1% active. AID 1040;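 active means inhibition above the campaign mean inhibition of all tested compounds plus 3 SD, cut at about 20% in these data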;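 further: 0% = DMSO wells given NPY plus isoproterenol and 100% = isoproterenol alone without NPY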
#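 Material: HEK293 Y1/CNG channel cell line | Also added: NPY (25 nM), isoproterenol (1 µM), Ro 20-1724 (25 µM) | Compound: One concentration, 3.6 µM, in 0.4% DMSO | Schedule: 3 h dye uptake, 1 h room-temperature compound, 45 min post-isoproterenol | Signal: Membrane-potential fluorescent dye readout | Read-out: % inhibition of NPY effect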
# NPY-Y2 antag – antagonists of human neuropeptide Y receptor Y2. P49146. NPY-Y2 expressing cells, antagonist mode. inhibition, % at 2.7 µM. 140,000 tested, 0.99% active; in the data active means inhibition above about 17%;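 further: 0% = vehicle with agonist challenge and 100% = reference antagonist with challenge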
# Numbers without * were called inactive; · = no result shown.
SMILES,NPY1 pot ag,WT yeast gro inh,RAM network inh,NPY2 pot ag,NPY-Y1 antag,NPY-Y2 antag
CC1CN(C(=O)c2cccc(S(=O)(=O)Nc3cc(Cl)ccc3Cl)c2)CC(C)O1 (configuration not stated),-10,-15,2,-3,0,·
COc1ccc(C(=O)C[n+]2cn(C(F)F)c3ccccc32)c(F)c1,0,70*,2,-4,1,·
CCc1cccc(CC)c1NC(=S)NCCc1c(C)[nH]c2ccccc12,15,68*,6,16,-2,2
C/C(=C\C(=S)Nc1ccccc1)Nc1cccc2ccccc12,-10,48,1,-7,-5,1
Cc1cccn2c(=O)c3cc(C(N)=S)c(=N)n(CCCN4CCOCC4)c3nc12,3,12,0,-1,3,·
CCn1c(CNC(=O)c2ccc3c(c2)OCO3)nnc1SCC(=O)Nc1cc(C)ccc1OC,-9,8,3,9,-1,0
CC(=O)/C(=N/Nc1cccc(Cl)c1)Sc1nnc(C(O)c2ccccc2)n1-c1ccccc1 (configuration not stated),-1,-19,3,0,8,6
O=C(C1=C(O)C(=O)N(CCc2ccccc2)C1c1cccnc1)c1ccco1 (configuration not stated),-8,-7,0,-5,8,3
CCN1C(=O)/C(=C2/C(=O)N3c4c(cc(OC(C)=O)cc42)C(C)=CC3(C)C)SC1=S,6,12,8.7*,3,3,-4
CC(C)(C)c1ccc(S(=O)(=O)Nc2ccccn2)cc1,0,8,3,-19,2,·
Cc1cccn2c(CNCCCn3ncc4ccccc43)c(C(=O)N3CCCCC3)nc12,-1,-1,0,-5,1,·
COC(=O)C(=Cc1ccc(OCc2ccc([N+](=O)[O-])cc2)c(OC)c1)C(=O)OC,-33,6,9.2*,-17,5,4
O=C(COC(=O)c1ccccc1[N+](=O)[O-])c1ccc(C2CCCCC2)cc1,10,60*,7,2,3,-1
COC(=O)N(NC(=O)C(O)(c1ccccc1)c1ccccc1)c1ccc(C)cc1,-1,13,-1,-17,31*,21*
CCCCCCP(=O)(O)c1ccccc1,-70,61*,3,-13,-2,5
Clc1ccccc1-c1nnc(-c2ccccc2Cl)o1,-21,13,5,-4,4,14
O=C(O/N=C\c1ccc(N2CCCCC2)c([N+](=O)[O-])c1)c1ccc(Cl)cc1Cl,-10,-17,10*,5,2,0
CCN(CC)S(=O)(=O)c1cccc(-c2nnc(-c3ccc(C)cc3)o2)c1,-21,6,7,6,3,7
COc1cc(-c2nc(-c3cccc(C)c3)no2)cc(OC)c1OC,-33,66*,5,-18,6,3
COc1ccc(C(C)=O)cc1CN1CCCCC1,-6,-8,1,4,1,0
COc1ccc(-c2oc(/N=C/N3CCOCC3)c(C#N)c2-c2ccc(OC)cc2)cc1,20,16,9.1*,28,-7,-2
CC(=O)/C(=C/Nc1ccc(Oc2ccccc2)cc1)c1ccccc1,-30,61*,5,-10,10,3
S=c1nc(-c2sccc2OCc2ccc(Cl)cc2Cl)[nH][nH]1,7,64*,5,-3,-2,·
Cc1ccc(N(CC(=O)NCCSc2nc3ccccc3s2)S(=O)(=O)c2ccccc2)c(C)c1,-24,3,9.2*,-9,10,5
Cc1cccc(C)c1NC(=O)COC(=O)c1ccc(N2CCCC2)c([N+](=O)[O-])c1,-4,-13,1,5,4,1
SMILES,NPY1 pot ag,WT yeast gro inh,RAM network inh,NPY2 pot ag,NPY-Y1 antag,NPY-Y2 antag
CCOC(=O)c1sc(NC(=O)C(CC)Sc2nnc3c4ccccc4n(C(C)C)c3n2)nc1C (configuration not stated),-12,10,8.6*,10,4,2
CCN1C(=O)C(O)(CC(=O)c2c(C)coc2C)c2ccccc21 (configuration not stated),16,-4,3,-6,-1,·
CCNS(=O)(=O)c1ccc(NC(=O)Cc2ccc(F)cc2)cc1,-6,8,2,10,-4,-1
N#C/C(=C\C1=C(N2CCOCC2)C(=C\c2ccc(Cl)cc2)/CC1)C(=O)Nc1ccccc1F,8,-9,4,-12,-1,-1
CC(=O)Nc1ncc(Cc2cc(Cl)ccc2Cl)s1,15,76*,1,-7,0,·
N=c1c2c(n(Cc3cccc(Cl)c3)c3c1CCC3)CCCC2,-21,62*,1,-9,4,1
CCN(CC)C(=O)Oc1ccc2cc(Br)ccc2c1,4,49,0,8,2,7
Cc1cccc(N(CC(=O)NCCSc2nc3ccccc3s2)S(=O)(=O)c2ccccc2)c1,-2,-16,11*,8,3,3
CC1CCN(S(=O)(=O)c2ccc(NC(=O)CN3CCOCC3)cc2)CC1,-3,-6,1,7,-2,-1
COc1ccccc1/C(C)=N/NC(=S)NCc1ccccc1,-22,65*,-1,-12,6,·
CCn1c(=N)n(CC(O)COc2cccc(C)c2)c2ccccc21 (configuration not stated),-43,-2,2,-10,20*,21*
O=C(NCc1ccc(Cl)cc1)C1CCN(S(=O)(=O)c2cc([N+](=O)[O-])ccc2Cl)CC1,6,-21,3,3,-4,1
O=S(=O)(c1ccc(F)c2ccccc12)N1CCCCC1,-30,7,8.9*,-21,5,13
Cc1cc(C)c2c(N)c(C(=O)NN3CC(=O)N(c4ccccc4F)CC3=O)sc2n1,-11,-9,2,2,-2,1
COc1cc(-c2nc3ccc4ccccc4c3c3c2CCC3)cc(OC)c1OC,20,0,4,4,4,3
COc1ccc(-c2onc(C)c2-c2ccccc2)c(O)c1,-1,13,3,1,-1,3
COc1ccc(C(=O)C(CCC(CNC(C)(C)C)C(=O)c2ccc(OC)cc2)CNC(C)(C)C)cc1 (configuration not stated),5,13,1,4,4,1
CC(=O)NCCc1c[nH]c2ccc(OCC(O)CNC(C)(C)C)cc12 (configuration not stated),81*,·,·,57*,·,·
CCOC(=O)C(CC)(CC)C(=O)/C=C/c1ccc(Br)cc1,-1,61*,0,0,14,6
C/C(CCc1ccc2c(c1)OCO2)=N\N=C(/N)SC1CC(=O)N(c2ccc(Cl)cc2)C1=O (configuration not stated),-8,65*,4,-5,3,9
CO/N=C(/CNC(=O)c1ccc(Cl)cc1Cl)c1ccc(Cl)cc1,11,12,4,4,5,3

# Source: PubChem BioAssay (several laboratories)
